# Published values gathered from unrelated publications.
# Lines come from different studies, so protocols differ.
# Target: LIM domain kinase 1 (LIMK1, Homo sapiens, UniProt P53667)
SMILES,assay,setting,remaining binding
N[C@H]1CCN(c2nccc(-c3cnn4ncccc34)n2)C1,binding,1 µM,81%
O=C(c1ccc(Nc2ncc(Cl)c(-c3ccc(Cl)s3)n2)cc1)N1CCC(N2CCCC2)CC1,"binding, competition with immobilised ligand",1 µM,40%
COc1cnc(Nc2cccc(S(N)(=O)=O)c2)nc1N1CCN(c2ccccc2)CC1,"binding, competition with immobilised ligand",1 µM,100%
CN(C)c1ncc(F)c(-c2cnn3ncccc23)n1,binding,1 µM,89%
COc1cc(-c2cn(C3CCc4c(F)cccc4N(CC(F)(F)F)C3=O)nn2)ccc1-n1cnc(C)c1 (centres unmarked),"cell-free assay, competition with immobilised ligand",1 µM,100%
C[C@H]1CCN(c2nccc(-c3cnn4ncccc34)n2)C1,binding,1 µM,91%
CCN1CCN(Cc2ccc(C(=O)Nc3ccc(C)c(Oc4ccc5c(c4)CC(=O)N5)c3)cc2C(F)(F)F)CC1,"binding, competition with immobilised ligand",1 µM,100%
FC(F)(F)Oc1cccc(-c2cnc3ccc(-c4ccncc4)nn23)c1,"cell-free assay, competition with immobilised ligand",5 µM,81%
F[C@@H]1CCN(c2nccc(-c3cnn4ncccc34)n2)C1,binding,1 µM,89%
CCC(=N\O)/C(C)=C/c1ccc(F)cc1,"cell-free assay, competition with immobilised ligand",1 µM,78%
CN(CCCC(F)(F)F)c1nccc(-c2cnn3ncccc23)n1,binding,1 µM,86%
Nc1ncc2c(n1)-c1c([nH]c3ccc(C#CC4CC4)cc13)CCCC2,"binding, competition with immobilised ligand",1 µM,96%
Cc1c(NC(=O)c2cc(C(N)=O)nc3cc(F)ccc23)c(C(F)(F)F)nn1Cc1ccc(C#N)cc1,"cell-free assay, competition with immobilised ligand",1 µM,78%
COc1ncc2cc3ccccc3nc2c1C#N,"cell-free assay, competition with immobilised ligand",5 µM,98%
CS(=O)(=O)N1CCCC(NC(=O)[C@H](CCC2CCCCC2)NC(=O)c2ccc(CNC(=O)c3cnc4ccccn34)cc2)C1 (some centres unmarked),"cell-free assay, competition with immobilised ligand",0.1 µM,75%
O=C(NCC1CCOCC1)c1n[nH]cc1NC(=O)c1c(F)cccc1F,"binding, competition with immobilised ligand",1 µM,100%
CC(=O)N1CCC(c2ccc(C(=O)NC(=N)N)cc2C(F)(F)F)CC1,"cell-free assay, competition with immobilised ligand",1 µM,100%
O=C(NCCCN1CCOCC1)c1ccc(Nc2nccc(-c3cc4ccccc4s3)n2)cc1,"binding, competition with immobilised ligand",1 µM,53%
COCCOc1nc(-c2ccc(Cl)nc2)nc2c1CN(C(=O)c1ncn3ccccc13)CC2,"cell-free assay, competition with immobilised ligand",0.1 µM,100%
O=C(NCCCN1CCOCC1)c1ccc(Nc2ncc(Cl)c(-c3ccc(Cl)s3)n2)cc1,"binding, competition with immobilised ligand",1 µM,83%
